Target: Transient receptor potential cation channel subfamily V member 1 (Rattus norvegicus, UniProt O35433)
Assay: Agonist-enhancing activity at TRPV1 receptor in E15 rat primary dorsal root ganglion cells assessed as capsaicin-induced 45Ca2+ influx by microplate liquid scintillation counter
Summary of the method: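 E15 rat DRG cultures grown 5–6 days at 35°C. Uptake with capsaicin ~0.5 µM, 10 min at 20°C, 0.5 µCi/well 45Ca2+ in Tris-HBSS pH 7.5. Compound up to 50 µM, 0.2% DMSO, from 25 mM stocks. Counts normalized to in-plate capsaicin-only wells (100%, 4 wells). Variable-slope sigmoid fit gave EC50, Hill slope and ΔEmax.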

Transient receptor potential cation channel subfamily V member 1, sequence (O35433 whole entry): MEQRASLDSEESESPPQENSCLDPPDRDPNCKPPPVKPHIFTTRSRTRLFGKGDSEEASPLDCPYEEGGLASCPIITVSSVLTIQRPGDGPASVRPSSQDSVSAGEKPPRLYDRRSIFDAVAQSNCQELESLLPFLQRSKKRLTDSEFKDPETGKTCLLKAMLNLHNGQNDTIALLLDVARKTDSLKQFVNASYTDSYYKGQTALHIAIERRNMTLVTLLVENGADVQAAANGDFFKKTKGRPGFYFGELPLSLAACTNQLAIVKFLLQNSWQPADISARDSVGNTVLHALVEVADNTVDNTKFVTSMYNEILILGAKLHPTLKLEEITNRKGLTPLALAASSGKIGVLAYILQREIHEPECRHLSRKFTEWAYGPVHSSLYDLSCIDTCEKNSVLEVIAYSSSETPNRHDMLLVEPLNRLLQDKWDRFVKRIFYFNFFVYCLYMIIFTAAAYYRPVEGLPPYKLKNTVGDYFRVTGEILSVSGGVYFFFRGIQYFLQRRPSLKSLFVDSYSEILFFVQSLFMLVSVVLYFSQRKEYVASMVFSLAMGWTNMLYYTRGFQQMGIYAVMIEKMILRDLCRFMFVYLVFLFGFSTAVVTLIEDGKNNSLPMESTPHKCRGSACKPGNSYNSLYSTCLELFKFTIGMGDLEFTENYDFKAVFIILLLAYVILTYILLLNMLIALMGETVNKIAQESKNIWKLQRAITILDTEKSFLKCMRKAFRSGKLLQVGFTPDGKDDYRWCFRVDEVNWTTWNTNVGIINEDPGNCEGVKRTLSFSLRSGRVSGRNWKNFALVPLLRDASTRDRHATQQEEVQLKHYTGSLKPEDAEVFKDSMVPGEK

- EC50: 17 µM
SMILES: CCOC(=O)C1=C(c2cccc(Cl)c2)N=C(C)C(C(=O)OCC)C1CC (single isomer, unassigned; (+)) [3,5-diethyl-2-methyl-4-ethyl-6-(3-chlorophenyl)-1,4-(+)-dihydropyridine-3,5-dicarboxylate]
